Published values of several laboratories.
Compare with care: the assays were run in different laboratories.
HSD11B2: 11-beta-hydroxysteroid dehydrogenase type 2 (HSD11B2, Homo sapiens, UniProt P80365)
CDK4: Cyclin-dependent kinase 4 (CDK4, Homo sapiens, UniProt P11802)
FGFR3: Fibroblast growth factor receptor 3 (FGFR3, Homo sapiens, UniProt P22607)

SMILES	target	assay	setting	endpoint	value
CCCCCCC(C)(C)c1cc(O)c2c(c1)OC(C)(C)C1CCC(=O)CC21 (stereo not shown)	HSD11B2	enzyme activity, inhibitor	20 µM, lysate	inhibition	< 40%
Nc1ncc(-c2nc(N3CCOCC3)nc(N3CCOCC3)n2)c(C(F)F)n1	Ribosomal protein S6 kinase alpha-1, N-terminal kinase domain (RPS6KA1, Homo sapiens, UniProt Q15418)	binding, competition with immobilised ligand	10 µM	remaining binding	75%
CCOC(=O)[C@H]1Cc2c(cc([N+](=O)[O-])cc2[N+](=O)[O-])[C@H](O)[C@]12C(=O)Nc1ccc(Br)cc12	CDK4	cell-free assay, inhibitor, TR-FRET	1 µM	inhibition	34.1%
CN1CC[C@@]2(C)c3cc(OC(=O)Nc4ccccc4)ccc3N(C)[C@@H]12	Muscarinic acetylcholine receptor M2 (CHRM2, Homo sapiens, UniProt P08172)	ligand displacement, radioligand	10 µM	inhibition	7.6%
CCOC(=O)[C@H]1Cc2c(cc([N+](=O)[O-])cc2[N+](=O)[O-])[C@H](O)[C@]12C(=O)Nc1cc(Br)ccc12	CDK4	cell-free assay, inhibitor, TR-FRET	1 µM	inhibition	32.9%
Cc1nn(C)cc1-c1nc2c(N3CCN(Cc4ccc(Cl)cc4)CC3)c(Cl)cnc2[nH]1	FGFR3	binding, competition with immobilised ligand	1 µM	remaining binding	70%
COc1ncccc1-c1cnn2ccc(N3CCN(C(=O)OC(C)C)CC3)nc12	Serine/threonine-protein kinase DCLK1 (DCLK1, Homo sapiens, UniProt O15075)	binding, competition with immobilised ligand	1 µM	remaining binding	99%
C[C@]12CC[C@H]3[C@@H](CCC4=CC(=O)CC[C@@H]43)[C@@H]1CC[C@@H]2O	HSD11B2	enzyme activity, inhibitor	20 µM, lysate	inhibition	< 40%
Clc1cccc(-c2c[nH]c3nccc(N4CCOCC4)c23)c1	Serine/threonine-protein kinase 3 (STK3, Homo sapiens, UniProt Q13188)	thermal stability, DSF	20 µM	ΔTm	> 8 °C
C#Cc1n[nH]c2c(-c3cn([C@@H](C)c4ccccn4)c(=O)[nH]c3=O)cc(F)cc12	FGFR3	enzyme activity, inhibitor	0.1 µM	inhibition	2.9%
